Measured values taken from the M2OR odorant receptor database.
Positions count from the first letter of the chain named.

Assays:
Conditions in all cases: stereoisomer not certain
O5AP2 A105T = system: T1, O5AP2 A105T
T1 sequence (whole entry): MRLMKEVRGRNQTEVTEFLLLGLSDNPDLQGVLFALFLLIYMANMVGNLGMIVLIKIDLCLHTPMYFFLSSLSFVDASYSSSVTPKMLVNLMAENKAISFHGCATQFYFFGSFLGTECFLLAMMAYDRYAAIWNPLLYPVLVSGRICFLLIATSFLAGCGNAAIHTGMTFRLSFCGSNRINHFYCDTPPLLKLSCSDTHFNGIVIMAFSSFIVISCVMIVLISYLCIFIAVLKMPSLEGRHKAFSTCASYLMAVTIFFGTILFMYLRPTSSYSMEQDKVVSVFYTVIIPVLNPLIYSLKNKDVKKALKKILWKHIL
In short: (§1)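 Whether a receptor–molecule pair is responsive (active) rests on the original authors' judgment that its measured signal was statistically different from baseline. Pairs without that judgment are non-responsive (inactive). Sources used varied assay methods, commonly transient luciferase assays in mammalian cell lines.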

O5AU1 = system: T2, O5AU1
T2 sequence (whole entry): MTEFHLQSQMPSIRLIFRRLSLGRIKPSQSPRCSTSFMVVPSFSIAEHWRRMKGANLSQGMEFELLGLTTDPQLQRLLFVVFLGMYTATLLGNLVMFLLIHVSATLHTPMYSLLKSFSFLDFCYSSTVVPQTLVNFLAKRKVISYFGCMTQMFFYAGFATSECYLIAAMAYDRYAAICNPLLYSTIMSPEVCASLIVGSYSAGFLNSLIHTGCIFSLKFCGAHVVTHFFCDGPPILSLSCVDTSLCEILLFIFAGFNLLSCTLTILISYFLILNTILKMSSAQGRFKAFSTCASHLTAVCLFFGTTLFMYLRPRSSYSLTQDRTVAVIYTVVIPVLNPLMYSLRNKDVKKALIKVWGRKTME
In short: as §1

O5H14 = system: T3, O5H14
T3 sequence (whole entry): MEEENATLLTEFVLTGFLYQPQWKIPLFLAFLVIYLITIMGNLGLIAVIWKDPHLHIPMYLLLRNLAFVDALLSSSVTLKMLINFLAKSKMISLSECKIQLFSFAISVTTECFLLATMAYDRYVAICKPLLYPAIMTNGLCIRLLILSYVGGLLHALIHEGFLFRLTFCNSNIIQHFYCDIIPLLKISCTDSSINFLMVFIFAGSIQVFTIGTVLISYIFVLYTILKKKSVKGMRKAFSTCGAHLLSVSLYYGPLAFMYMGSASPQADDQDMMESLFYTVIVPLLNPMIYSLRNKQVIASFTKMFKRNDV
In short: as §1

O5H15 V108I S148T T167S = system: T4, O5H15 V108I S148T T167S
T4 sequence (whole entry): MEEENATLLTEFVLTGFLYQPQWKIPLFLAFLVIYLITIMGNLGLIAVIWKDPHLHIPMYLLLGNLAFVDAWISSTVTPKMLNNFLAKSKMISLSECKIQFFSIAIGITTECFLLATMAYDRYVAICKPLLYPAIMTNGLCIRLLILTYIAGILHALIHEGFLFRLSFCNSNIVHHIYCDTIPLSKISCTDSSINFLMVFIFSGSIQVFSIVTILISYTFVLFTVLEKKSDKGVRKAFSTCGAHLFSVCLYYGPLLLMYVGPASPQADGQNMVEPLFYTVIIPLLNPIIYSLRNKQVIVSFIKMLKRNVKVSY
In short: as §1

O6C65 T222A = system: T5, O6C65 T222A
T5 sequence (whole entry): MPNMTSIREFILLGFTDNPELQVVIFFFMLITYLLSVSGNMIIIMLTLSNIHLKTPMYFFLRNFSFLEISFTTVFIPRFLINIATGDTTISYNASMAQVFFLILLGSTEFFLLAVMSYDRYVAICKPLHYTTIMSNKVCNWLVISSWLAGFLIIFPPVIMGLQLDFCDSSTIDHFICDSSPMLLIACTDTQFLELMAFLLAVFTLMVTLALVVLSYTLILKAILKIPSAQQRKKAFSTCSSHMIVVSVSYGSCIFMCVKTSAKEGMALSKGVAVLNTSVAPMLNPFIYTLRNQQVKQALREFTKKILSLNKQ
In short: as §1

O6C70 L181P = system: T6, O6C70 L181P
T6 sequence (whole entry): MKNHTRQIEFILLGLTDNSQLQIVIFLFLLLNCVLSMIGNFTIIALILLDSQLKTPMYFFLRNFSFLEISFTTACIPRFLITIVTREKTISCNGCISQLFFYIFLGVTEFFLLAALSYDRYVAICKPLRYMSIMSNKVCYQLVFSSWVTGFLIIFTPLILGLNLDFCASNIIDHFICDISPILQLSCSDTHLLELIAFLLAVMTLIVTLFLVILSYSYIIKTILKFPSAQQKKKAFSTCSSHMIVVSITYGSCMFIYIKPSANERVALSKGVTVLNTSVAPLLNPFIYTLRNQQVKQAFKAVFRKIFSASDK
In short: as §1

O7E24 S193F P242S = system: T7, O7E24 S193F P242S
T7 sequence (whole entry): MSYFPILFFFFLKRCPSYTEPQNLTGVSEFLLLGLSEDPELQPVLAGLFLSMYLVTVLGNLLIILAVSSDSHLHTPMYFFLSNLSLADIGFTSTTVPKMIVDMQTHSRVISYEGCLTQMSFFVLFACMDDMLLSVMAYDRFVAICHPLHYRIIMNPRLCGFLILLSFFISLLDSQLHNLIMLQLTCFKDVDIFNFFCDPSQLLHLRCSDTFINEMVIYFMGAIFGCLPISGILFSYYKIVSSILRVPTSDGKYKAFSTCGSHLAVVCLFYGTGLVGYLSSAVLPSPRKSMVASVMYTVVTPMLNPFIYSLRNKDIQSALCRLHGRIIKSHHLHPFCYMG
In short: as §1

O7E24 = system: T8, O7E24
T8 sequence (whole entry): T7 sequence (whole entry) with F193S
In short: as §1

OR10A2 (Homo sapiens) = biological target: T9, OR10A2 (Homo sapiens) (UniProt Q9H208)
T9 sequence (whole entry): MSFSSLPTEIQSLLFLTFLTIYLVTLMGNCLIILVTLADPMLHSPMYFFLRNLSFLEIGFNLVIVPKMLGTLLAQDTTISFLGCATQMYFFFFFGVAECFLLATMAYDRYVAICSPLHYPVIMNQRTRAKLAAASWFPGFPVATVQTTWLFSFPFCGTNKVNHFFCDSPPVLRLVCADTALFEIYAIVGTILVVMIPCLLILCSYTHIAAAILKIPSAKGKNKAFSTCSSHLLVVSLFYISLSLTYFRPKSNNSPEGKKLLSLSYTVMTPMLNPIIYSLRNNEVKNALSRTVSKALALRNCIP
In short: as §1

OR10A3 (Homo sapiens) = biological target: T10, OR10A3 (Homo sapiens) (UniProt P58181)
T10 sequence (whole entry): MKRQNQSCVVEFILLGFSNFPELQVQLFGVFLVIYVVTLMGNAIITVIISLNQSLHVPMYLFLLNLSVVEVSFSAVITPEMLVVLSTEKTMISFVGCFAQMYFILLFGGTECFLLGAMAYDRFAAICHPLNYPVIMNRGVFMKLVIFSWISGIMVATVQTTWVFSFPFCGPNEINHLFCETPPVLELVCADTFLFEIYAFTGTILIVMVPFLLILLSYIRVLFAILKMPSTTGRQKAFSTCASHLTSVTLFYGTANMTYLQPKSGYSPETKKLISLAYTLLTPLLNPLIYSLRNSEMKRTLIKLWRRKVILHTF
In short: as §1

OR10A4 (Homo sapiens) = biological target: T11, OR10A4 (Homo sapiens) (UniProt Q9H209)
T11 sequence (whole entry): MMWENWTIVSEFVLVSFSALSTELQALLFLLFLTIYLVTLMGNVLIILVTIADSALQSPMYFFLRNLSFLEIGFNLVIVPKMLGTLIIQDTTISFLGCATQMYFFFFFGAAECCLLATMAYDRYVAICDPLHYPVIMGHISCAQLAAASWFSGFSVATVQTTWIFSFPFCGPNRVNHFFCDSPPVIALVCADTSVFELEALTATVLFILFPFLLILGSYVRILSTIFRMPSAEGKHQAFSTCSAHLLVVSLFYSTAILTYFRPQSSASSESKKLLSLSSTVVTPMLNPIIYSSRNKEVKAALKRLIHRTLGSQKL
In short: as §1

OR10A5 (Homo sapiens) = biological target: T12, OR10A5 (Homo sapiens) (UniProt Q9H207)
T12 sequence (whole entry): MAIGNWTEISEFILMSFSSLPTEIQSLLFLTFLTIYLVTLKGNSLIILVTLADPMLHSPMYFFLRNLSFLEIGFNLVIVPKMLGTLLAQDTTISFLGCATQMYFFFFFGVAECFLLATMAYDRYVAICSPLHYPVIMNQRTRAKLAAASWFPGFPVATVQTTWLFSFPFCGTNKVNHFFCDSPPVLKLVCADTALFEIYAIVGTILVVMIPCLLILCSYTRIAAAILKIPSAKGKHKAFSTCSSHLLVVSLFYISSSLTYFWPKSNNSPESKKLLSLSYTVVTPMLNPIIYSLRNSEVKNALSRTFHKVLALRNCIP
In short: as §1

OR10A6 (Homo sapiens) = biological target: T13, OR10A6 (Homo sapiens) (UniProt Q8NH74)
T13 sequence (whole entry): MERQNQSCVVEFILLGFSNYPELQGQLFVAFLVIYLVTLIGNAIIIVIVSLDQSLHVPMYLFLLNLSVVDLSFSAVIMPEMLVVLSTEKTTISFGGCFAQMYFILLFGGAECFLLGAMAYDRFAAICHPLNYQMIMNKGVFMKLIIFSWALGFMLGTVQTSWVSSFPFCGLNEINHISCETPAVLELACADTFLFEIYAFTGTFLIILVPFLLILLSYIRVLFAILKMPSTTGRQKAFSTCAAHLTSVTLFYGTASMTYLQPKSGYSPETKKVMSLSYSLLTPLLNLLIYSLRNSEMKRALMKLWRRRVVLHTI
In short: as §1

OR10A7 (Homo sapiens) = biological target: T14, OR10A7 (Homo sapiens) (UniProt Q8NGE5)
T14 sequence (whole entry): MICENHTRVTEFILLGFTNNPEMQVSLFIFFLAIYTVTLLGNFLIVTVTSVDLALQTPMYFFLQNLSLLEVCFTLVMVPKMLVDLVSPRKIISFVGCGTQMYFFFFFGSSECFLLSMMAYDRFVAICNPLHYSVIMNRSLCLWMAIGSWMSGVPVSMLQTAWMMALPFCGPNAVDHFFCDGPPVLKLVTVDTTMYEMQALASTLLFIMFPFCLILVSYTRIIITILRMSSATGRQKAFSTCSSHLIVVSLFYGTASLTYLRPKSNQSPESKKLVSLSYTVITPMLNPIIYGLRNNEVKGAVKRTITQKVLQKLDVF
In short: as §1

OR10AD1 (Homo sapiens) = biological target: T15, OR10AD1 (Homo sapiens) (UniProt Q8NGE0)
T15 sequence (whole entry): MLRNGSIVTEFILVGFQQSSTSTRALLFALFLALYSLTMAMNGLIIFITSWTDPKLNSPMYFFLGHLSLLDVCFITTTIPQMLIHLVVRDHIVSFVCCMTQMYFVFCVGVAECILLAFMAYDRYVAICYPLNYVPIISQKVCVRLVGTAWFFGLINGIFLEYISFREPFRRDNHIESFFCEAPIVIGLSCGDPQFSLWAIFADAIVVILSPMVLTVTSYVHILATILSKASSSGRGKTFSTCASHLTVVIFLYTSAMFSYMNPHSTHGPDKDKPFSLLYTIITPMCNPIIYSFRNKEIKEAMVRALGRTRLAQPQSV
In short: as §1

OR10AG1 (Homo sapiens) = biological target: T16, OR10AG1 (Homo sapiens) (UniProt Q8NH19)
T16 sequence (whole entry): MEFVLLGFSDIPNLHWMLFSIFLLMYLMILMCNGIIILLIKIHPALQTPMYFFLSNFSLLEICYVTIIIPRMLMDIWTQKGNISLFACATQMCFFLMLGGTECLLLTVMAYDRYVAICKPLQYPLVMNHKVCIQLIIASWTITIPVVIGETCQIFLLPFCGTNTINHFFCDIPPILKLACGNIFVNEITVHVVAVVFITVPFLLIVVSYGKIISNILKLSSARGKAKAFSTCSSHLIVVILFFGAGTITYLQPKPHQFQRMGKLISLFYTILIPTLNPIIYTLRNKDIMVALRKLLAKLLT
In short: as §1

OR10C1 (Homo sapiens) = biological target: T17, OR10C1 (Homo sapiens) (UniProt Q96KK4)
T17 sequence (whole entry): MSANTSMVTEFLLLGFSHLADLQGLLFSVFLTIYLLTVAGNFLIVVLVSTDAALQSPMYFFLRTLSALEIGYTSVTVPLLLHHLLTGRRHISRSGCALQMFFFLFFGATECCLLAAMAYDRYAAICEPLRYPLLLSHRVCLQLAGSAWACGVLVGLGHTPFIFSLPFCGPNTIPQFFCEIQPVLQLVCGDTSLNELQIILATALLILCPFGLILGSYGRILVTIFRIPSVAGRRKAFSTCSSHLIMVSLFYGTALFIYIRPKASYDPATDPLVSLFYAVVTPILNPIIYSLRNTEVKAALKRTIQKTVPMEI
In short: as §1

OR10D3 (Homo sapiens) = biological target: T18, OR10D3 (Homo sapiens) (UniProt Q8NH80)
T18 sequence (whole entry): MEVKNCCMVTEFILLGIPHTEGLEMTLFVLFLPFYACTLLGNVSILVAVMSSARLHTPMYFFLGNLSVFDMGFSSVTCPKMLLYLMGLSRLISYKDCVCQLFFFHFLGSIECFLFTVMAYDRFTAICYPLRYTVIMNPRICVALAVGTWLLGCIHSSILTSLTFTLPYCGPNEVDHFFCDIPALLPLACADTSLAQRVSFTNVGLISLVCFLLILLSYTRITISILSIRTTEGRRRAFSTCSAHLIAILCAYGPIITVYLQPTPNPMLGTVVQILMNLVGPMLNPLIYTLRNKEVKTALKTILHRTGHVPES
In short: as §1

Measured: odorant receptor agonist call;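 also: active if original authors judged signal statistically different from baseline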

CCCCCCC=CCCC=O
inactive: O5AP2 A105T | O5AU1 | O5H14 | O5H15 V108I S148T T167S | O6C65 T222A | O6C70 L181P | O7E24 S193F P242S | O7E24 | OR10A2 (Homo sapiens) | OR10A3 (Homo sapiens) | OR10A4 (Homo sapiens) | OR10A5 (Homo sapiens) | OR10A6 (Homo sapiens) | OR10A7 (Homo sapiens) | OR10AD1 (Homo sapiens) | OR10AG1 (Homo sapiens) | OR10C1 (Homo sapiens) | OR10D3 (Homo sapiens)
